{"source": "ChEMBL document CHEMBL2434893", "about": "“Synthesis, DNA binding and anti-leukemic activity of an aminoacyl nucleolipid” (Bioorg Med Chem Lett, 2013)", "key": {"U-251": {"system": "U-251", "test": "Cytotoxicity against human U251 cells assessed as cell growth at 10 uM after 48 hrs by SRB assay relative to control", "type": "functional", "conditions": "U-251, 48 h, read-out: Activity", "in_short": "(§1)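 Single-dose (10 μM) screen run by the NCI Developmental Therapeutics Program on its 60 human cancer cell line panel. Viability was determined after 48 h incubation with the cells at 37 °C.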"}, "SNB-19": {"system": "SNB-19", "test": "Cytotoxicity against human SNB19 cells assessed as cell growth at 10 uM after 48 hrs by SRB assay relative to control", "type": "functional", "conditions": "SNB-19, 48 h, read-out: Activity", "in_short": "as §1"}, "SF-539": {"system": "SF-539", "test": "Cytotoxicity against human SF539 cells assessed as cell growth at 10 uM after 48 hrs by SRB assay relative to control", "type": "functional", "conditions": "SF-539, 48 h, read-out: Activity", "in_short": "(§2)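 NCI Developmental Therapeutics Program 60-cell-line screen at a single dose of 10 μM. Cells incubated with compound for 48 h at 37 °C before viability determination.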"}, "SF-295": {"system": "SF-295", "test": "Cytotoxicity against human SF295 cells assessed as cell growth at 10 uM after 48 hrs by SRB assay relative to control", "type": "functional", "conditions": "SF-295, 48 h, read-out: Activity", "in_short": "as §2"}, "SF-268": {"system": "SF-268", "test": "Cytotoxicity against human SF268 cells assessed as cell growth at 10 uM after 48 hrs by SRB assay relative to control", "type": "functional", "conditions": "SF-268, 48 h, read-out: Activity", "in_short": "as §2"}, "SW-620": {"system": "SW-620", "test": "Cytotoxicity against human SW620 cells assessed as cell growth at 10 uM after 48 hrs by SRB assay relative to control", "type": "functional", "conditions": "SW-620, 48 h, read-out: Activity", "in_short": "as §1"}, "HCC 2998": {"system": "HCC 2998", "test": "Cytotoxicity against human HCC2998 cells assessed as cell growth at 10 uM after 48 hrs by SRB assay relative to control", "type": "functional", "conditions": "HCC 2998, 48 h, read-out: Activity", "in_short": "as §2"}, "NCI-H322M": {"system": "NCI-H322M", "test": "Cytotoxicity against human NCI-H322M cells assessed as cell growth at 10 uM after 48 hrs by SRB assay relative to control", "type": "functional", "conditions": "read-out: Activity", "in_short": "as §2"}, "NCI-H23": {"system": "NCI-H23", "test": "Cytotoxicity against human NCI-H23 cells assessed as cell growth at 10 uM after 48 hrs by SRB assay relative to control", "type": "functional", "conditions": "NCI-H23, 48 h, read-out: Activity", "in_short": "as §2"}, "A549": {"system": "A549", "test": "Cytotoxicity against human A549 cells assessed as cell growth at 10 uM after 48 hrs by SRB assay relative to control", "type": "functional", "conditions": "A549, 48 h, read-out: Activity", "in_short": "as §2"}, "K562": {"system": "K562", "test": "Cytotoxicity against human K562 cells assessed as cell growth at 10 uM after 48 hrs by SRB assay relative to control", "type": "functional", "conditions": "K562, 48 h, read-out: Activity", "in_short": "as §2"}, "HL-60(TB)": {"system": "HL-60(TB)", "test": "Cytotoxicity against human HL-60(TB) cells assessed as cell growth at 10 uM after 48 hrs by SRB assay relative to control", "type": "functional", "conditions": "HL-60, 48 h, read-out: Activity", "in_short": "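Single-dose screen run by the NCI Developmental Therapeutics Program on its 60 human cancer cell line panel, leukemia lines included. Cells were exposed to 10 μM ligand and incubated at 37 °C for 48 h. Cell viability was then determined.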"}, "CCRF-CEM": {"system": "CCRF-CEM", "test": "Cytotoxicity against human CCRF-CEM cells assessed as cell growth at 10 uM after 48 hrs by SRB assay relative to control", "type": "functional", "conditions": "read-out: Activity", "in_short": "as §2"}, "[1]": {"test": "Binding affinity to GRP78 duplex DNA (unknown origin) at 0.2 to 3.9 mM by CD spectrophotometric analysis", "in_short": "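CD spectra recorded on duplex DNA (1.1 μM) in phosphate buffer (140 mM KCl, 1 mM MgCl₂, 5 mM sodium phosphate, pH 7.2) titrated with ligand 0–3.9 mM. Samples prepared as for melting. Molar ellipticity followed at the 260–280 nm maximum and the 248 nm minimum.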"}, "[2]": {"test": "Binding affinity to GRP78 duplex DNA (unknown origin) assessed as change in melting temperature at 0.2 mM after 36 hrs by thermal denaturation assay", "in_short": "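Duplex DNA (1.1 μM) annealed from complementary strands in phosphate buffer (140 mM KCl, 1 mM MgCl₂, 5 mM sodium phosphate, pH 7.2), with ligand 0.2–3.9 mM. Melting followed as % hyperchromicity at 260 nm over 5–90 °C. Tm shift measured against native duplex.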"}, "MDA-MB-468": {"system": "MDA-MB-468", "test": "Cytotoxicity against human MDA-MB-468 cells assessed as cell growth at 10 uM after 48 hrs by SRB assay relative to control", "type": "functional", "conditions": "MDA-MB-468, 48 h, read-out: Activity", "in_short": "as §2"}, "T47D": {"system": "T47D", "test": "Cytotoxicity against human T47D cells assessed as cell growth at 10 uM after 48 hrs by SRB assay relative to control", "type": "functional", "conditions": "read-out: Activity", "in_short": "as §1"}, "Hs-578T": {"system": "Hs-578T", "test": "Cytotoxicity against human Hs578T cells assessed as cell growth at 10 uM after 48 hrs by SRB assay relative to control", "type": "functional", "conditions": "read-out: Activity", "in_short": "as §2"}, "MDA-MB-231": {"system": "MDA-MB-231", "test": "Cytotoxicity against human MDA-MB-231 cells assessed as cell growth at 10 uM after 48 hrs by SRB assay relative to control", "type": "functional", "conditions": "MDA-MB-231, 48 h, read-out: Activity", "in_short": "as §2"}, "MCF7": {"system": "MCF7", "test": "Cytotoxicity against human MCF7 cells assessed as cell growth at 10 uM after 48 hrs by SRB assay relative to control", "type": "functional", "conditions": "MCF7, 48 h, read-out: Activity", "in_short": "as §2"}, "TK-10": {"system": "TK-10", "test": "Cytotoxicity against human TK10 cells assessed as cell growth at 10 uM after 48 hrs by SRB assay relative to control", "type": "functional", "conditions": "TK-10, 48 h, read-out: Activity", "in_short": "as §1"}, "RXF 393": {"system": "RXF 393", "test": "Cytotoxicity against human RXF393 cells assessed as cell growth at 10 uM after 48 hrs by SRB assay relative to control", "type": "functional", "conditions": "RXF 393, 48 h, read-out: Activity", "in_short": "as §2"}, "CAKI-1": {"system": "CAKI-1", "test": "Cytotoxicity against human Caki1 cells assessed as cell growth at 10 uM after 48 hrs by SRB assay relative to control", "type": "functional", "conditions": "CAKI-1, 48 h, read-out: Activity", "in_short": "as §2"}, "ACHN": {"system": "ACHN", "test": "Cytotoxicity against human ACHN cells assessed as cell growth at 10 uM after 48 hrs by SRB assay relative to control", "type": "functional", "conditions": "read-out: Activity", "in_short": "as §2"}, "OVCAR-5": {"system": "OVCAR-5", "test": "Cytotoxicity against human OVCAR5 cells assessed as cell growth at 10 uM after 48 hrs by SRB assay relative to control", "type": "functional", "conditions": "OVCAR-5, 48 h, read-out: Activity", "in_short": "as §2"}, "OVCAR-3": {"system": "OVCAR-3", "test": "Cytotoxicity against human OVCAR3 cells assessed as cell growth at 10 uM after 48 hrs by SRB assay relative to control", "type": "functional", "conditions": "OVCAR-3, 48 h, read-out: Activity", "in_short": "as §2"}, "IGROV-1": {"system": "IGROV-1", "test": "Cytotoxicity against human IGROV1 cells assessed as cell growth at 10 uM after 48 hrs by SRB assay relative to control", "type": "functional", "conditions": "IGROV-1, 48 h, read-out: Activity", "in_short": "as §2"}, "UACC-62": {"system": "UACC-62", "test": "Cytotoxicity against human UACC62 cells assessed as cell growth at 10 uM after 48 hrs by SRB assay relative to control", "type": "functional", "conditions": "UACC-62, 48 h, read-out: Activity", "in_short": "as §1"}, "M14": {"system": "M14", "test": "Cytotoxicity against human M14 cells assessed as cell growth at 10 uM after 48 hrs by SRB assay relative to control", "type": "functional", "conditions": "M14, 48 h, read-out: Activity", "in_short": "as §2"}}, "note": "The source made the active and inactive calls. No cut-off for these calls is given here."}
{"smiles": "CCCCCCCCCCCCCCCC(=O)O[C@@H]1[C@H](OC(=O)CCCCCCCCCCCCCCC)[C@@H](C(=O)N[C@@H](CCCCN)C(=O)OC)O[C@H]1n1cnc2c(=O)[nH]c(NC(=O)C(C)C)nc21.Cl", "values": [{"measurement": "growth at 10 µM", "setting": "U-251", "value": 90.2, "unit": "%"}, {"measurement": "growth at 10 µM", "setting": "SNB-19", "value": 93.5, "unit": "%"}, {"measurement": "growth at 10 µM", "setting": "SF-539", "value": 103, "unit": "%"}, {"measurement": "growth at 10 µM", "setting": "SF-295", "value": 108, "unit": "%"}, {"measurement": "growth at 10 µM", "setting": "SF-268", "value": 97.1, "unit": "%"}, {"measurement": "growth at 10 µM", "setting": "SW-620", "value": 104, "unit": "%"}, {"measurement": "growth at 10 µM", "setting": "HCC 2998", "value": 101, "unit": "%"}, {"measurement": "growth at 10 µM", "setting": "NCI-H322M", "value": 89.6, "unit": "%"}, {"measurement": "growth at 10 µM", "setting": "NCI-H23", "value": 97.8, "unit": "%"}, {"measurement": "growth at 10 µM", "setting": "A549", "value": 99.8, "unit": "%"}, {"measurement": "growth at 10 µM", "setting": "K562", "value": 82.9, "unit": "%"}, {"measurement": "growth at 10 µM", "setting": "HL-60(TB)", "value": 98.3, "unit": "%"}, {"measurement": "growth at 10 µM", "setting": "CCRF-CEM", "value": 86, "unit": "%"}, {"measurement": "Activity", "setting": "[1]", "value": "Active"}, {"measurement": "ΔTm", "setting": "[2]", "value": 4, "unit": "°C"}, {"measurement": "growth at 10 µM", "setting": "MDA-MB-468", "value": 83.1, "unit": "%"}, {"measurement": "growth at 10 µM", "setting": "T47D", "value": 88.2, "unit": "%"}, {"measurement": "growth at 10 µM", "setting": "Hs-578T", "value": 107, "unit": "%"}, {"measurement": "growth at 10 µM", "setting": "MDA-MB-231", "value": 118, "unit": "%"}, {"measurement": "growth at 10 µM", "setting": "MCF7", "value": 96.4, "unit": "%"}, {"measurement": "growth at 10 µM", "setting": "TK-10", "value": 101, "unit": "%"}, {"measurement": "growth at 10 µM", "setting": "RXF 393", "value": 105, "unit": "%"}, {"measurement": "growth at 10 µM", "setting": "CAKI-1", "value": 94, "unit": "%"}, {"measurement": "growth at 10 µM", "setting": "ACHN", "value": 102, "unit": "%"}, {"measurement": "growth at 10 µM", "setting": "OVCAR-5", "value": 108, "unit": "%"}, {"measurement": "growth at 10 µM", "setting": "OVCAR-3", "value": 105, "unit": "%"}, {"measurement": "growth at 10 µM", "setting": "IGROV-1", "value": 91.8, "unit": "%"}, {"measurement": "growth at 10 µM", "setting": "UACC-62", "value": 112, "unit": "%"}, {"measurement": "growth at 10 µM", "setting": "M14", "value": 93.7, "unit": "%"}]}
